This note sets out measurements from ChEMBL document CHEMBL4402512, “In vitro and in silico elucidation of antidiabetic and anti-inflammatory activities of bioactive compounds from Momordica charantia L” (Bioorg Med Chem, 2019).

Structures are written as SMILES. Activity calls are given as the source filed them. No cut-off for these calls is given here.

Test [1] concerns RAW264.7. Description: Anti-inflammatory activity in mouse RAW264.7 cells assessed as reduction in IL-1beta mRNA expression at 25 uM pre-incubated for 1 hr before […] for 18 hrs by qRT-PCR analysis. In kind it is functional, cell-based. The method in brief:
(§1)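 RAW 264.7 murine macrophages grown in RPMI 1640 with 10% FBS, penicillin/streptomycin, 37 °C, 5% CO2. Seeded at 5.0 × 10^5 cells/well and held 24 h, then given 25 μM compound for 1 h before LPS (1 µg/mL) for a further 18 h. Total RNA was extracted, 500 ng was reverse-transcribed to cDNA, and target mRNA was quantified by qRT-PCR.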
A general note: Real-time PCR tracks product formation cycle by cycle.

For test [2], the system named is Saccharomyces cerevisiae. Description: Inhibition of Saccharomyces cerevisiae alpha-glucosidase at 1.3 mM pre-incubated for 15 mins before p-nitrophenyl alpha-D-glucopyranoside substrate addition and measured after 30 mins. Put shortly:
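The enzyme was Saccharomyces cerevisiae α-glucosidase, assayed by a published protocol with slight modifications. Each compound was tested at two levels, 10 and 20 µL. Acarbose served as positive control. Runs were in triplicate with three biological replications, reported as mean ± SD and analysed by one-way ANOVA.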

For test [3], the system named is RAW264.7. Nature of the test: Anti-inflammatory activity in mouse RAW264.7 cells assessed as reduction in NFkappaB mRNA expression at 25 uM pre-incubated for 1 hr before […] for 18 hrs by qRT-PCR analysis. Type of test: functional, cell-based. The method in brief:
as §1

The subject of test [4] is RAW264.7. Nature of the test: Anti-inflammatory activity in mouse RAW264.7 cells assessed as reduction in IL6 mRNA expression at 25 uM pre-incubated for 1 hr before […] for 18 hrs by qRT-PCR analysis. In kind it is functional, cell-based. Put shortly:
as §1

The test system of test [5] is RAW264.7. Description: Anti-inflammatory activity in mouse RAW264.7 cells assessed as reduction in iNOS mRNA expression at 25 uM pre-incubated for 1 hr before […] for 18 hrs by qRT-PCR analysis. In kind it is functional, cell-based. Put shortly:
as §1

Test [6] deals with RAW264.7. Nature of the test: Anti-inflammatory activity in mouse RAW264.7 cells assessed as reduction in Cox2 mRNA expression at 25 uM pre-incubated for 1 hr before […] for 18 hrs by qRT-PCR analysis. Type of test: functional, cell-based. Put shortly: as §1
Test [7] addresses Alpha amylase (Homo sapiens) (UniProt P0DUB6). Nature of the test: Inhibition of alpha-amylase (unknown origin) assessed as reduction in conversion of starch to glucose at 0.87 mM incubated for 1 hr relative to control. The method in brief:
(§2)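 α-Amylase inhibition was measured by a published protocol with minor modifications. Test compounds were added at 10 and 20 µL, stated as equivalent to 0.43 and 0.86 mM. Acarbose was used at 0.067 and 0.13 mM. Runs were in triplicate with three biological replications and averaged, reported as mean ± SD with one-way ANOVA.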

In test [8] the test system is RAW264.7. Description: Anti-inflammatory activity in mouse RAW264.7 cells assessed as reduction in TNFalpha mRNA expression at 25 uM pre-incubated for 1 hr before […] for 18 hrs by qRT-PCR analysis. Type of test: functional, cell-based. Put shortly: as §1
For test [9], the target named is Alpha amylase (Homo sapiens) (UniProt P0DUB6). Description: Inhibition of alpha-amylase (unknown origin) assessed as reduction in conversion of starch to glucose at 0.13 mM incubated for 1 hr relative to control. The method in brief: as §2
Chain of Alpha amylase (Homo sapiens) (P0DUB6 whole entry, looked up): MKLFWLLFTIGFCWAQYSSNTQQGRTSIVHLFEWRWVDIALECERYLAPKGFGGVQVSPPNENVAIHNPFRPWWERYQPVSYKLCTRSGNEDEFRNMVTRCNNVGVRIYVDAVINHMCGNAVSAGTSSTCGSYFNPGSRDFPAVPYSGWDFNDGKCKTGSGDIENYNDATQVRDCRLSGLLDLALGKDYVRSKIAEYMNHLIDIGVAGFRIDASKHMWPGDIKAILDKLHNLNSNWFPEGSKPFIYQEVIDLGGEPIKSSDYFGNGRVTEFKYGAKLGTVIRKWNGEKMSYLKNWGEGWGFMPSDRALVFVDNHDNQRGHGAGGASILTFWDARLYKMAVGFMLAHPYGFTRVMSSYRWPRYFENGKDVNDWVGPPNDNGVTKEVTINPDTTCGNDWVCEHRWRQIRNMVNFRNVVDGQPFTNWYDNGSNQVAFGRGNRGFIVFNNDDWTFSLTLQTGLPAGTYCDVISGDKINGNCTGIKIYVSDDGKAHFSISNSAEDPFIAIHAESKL

What is called inhibition is the change of the read-out against control, counted positive when it falls. Turning to `C[C@H](CC(O)C(O)C(C)(C)O)[C@H]1CC[C@@]2(C)[C@@H]3C=C[C@@]45OC[C@]3(CC[C@]12C)[C@@H]4CC[C@H](O[C@@H]1O[C@H](CO)[C@@H](O)[C@@H](O)[C@H]1O)C5(C)C` (some centres not stated), the inhibition entry in test [1], in test [3], in test [4], in test [5] and in [6] was “Active” throughout. Also, the inhibition in [2] amounted to 49.4%; in test [7], 66.4%.
For `COC(C)(C)/C=C/C[C@@H](C)[C@H]1CC[C@@]2(C)[C@@H]3C=C[C@@]45OC[C@]3(CC[C@]12C)[C@@H]4CC[C@H](O[C@@H]1O[C@H](CO)[C@@H](O)[C@H](O)[C@H]1O)C5(C)C` [MOMORDICOSIDE F1], the inhibition result in test [1], in [3], in test [8], in [5] and in test [6] was “Active” throughout. Moreover, the values for the inhibition in [2] and in [7] were 35.9% and 63.5%, respectively.
Take `C[C@H]1O[C@H](O[C@H]2[C@H](O)[C@@H](O)[C@@H](O[C@H]3[C@H](O)[C@@H](O)C(O)O[C@@H]3CO)O[C@@H]2CO)[C@H](O)[C@@H](O)[C@@H]1N[C@H]1C=C(CO)[C@@H](O)[C@H](O)[C@H]1O` (some centres not stated): the inhibition in test [9] was 88%.
`O=C(O)c1cc(O[C@@H]2OC[C@@H](O)[C@H](O)[C@H]2O)ccc1O`: the inhibition result in test [1], in test [3], in test [4], in test [5] and in test [6] was “Active” throughout. Moreover, the results for the inhibition in test [2] and in test [7] were 56.4% and 60.7%, respectively.
As to `COC(C)(C)/C=C/C[C@@H](C)[C@H]1CC[C@@]2(C)[C@@H]3[C@@H](O[C@@H]4O[C@H](CO)[C@@H](O)[C@H](O)[C@H]4O)C=C4[C@@H](CC[C@H](O)C4(C)C)[C@]3(C=O)CC[C@]12C`, the inhibition result in test [1], in [3], in [5] and in test [6] was “Active” in each case. For the same molecule, the values for the inhibition in test [2] and in test [7] were 47.5% and 69%, respectively. Moreover, the inhibition entry in test [4] is “inactive”.
As to `C[C@H](C/C=C/C(C)(C)O)[C@H]1CC[C@@]2(C)[C@@H]3C=C[C@@]45OC[C@]3(CC[C@]12C)[C@@H]4CC[C@H](O[C@@H]1O[C@H](CO)[C@@H](O)[C@@H](O)[C@H]1O)C5(C)C` [MOMORDICOSIDE F2], the inhibition entry in test [1], in test [3] and in [5] was “Active” each time. Further, the values for the inhibition in [2] and in test [7] were 42.4% and 63.7%, respectively.
As to `C[C@H](C/C=C/C(C)(C)O)[C@H]1CC[C@@]2(C)[C@@H]3C=C[C@@]45OC[C@]3(CC[C@]12C)[C@@H]4CC[C@H](O[C@@H]1O[C@H](CO)[C@@H](O)[C@H](O)[C@H]1O)C5(C)C` [MOMORDICOSIDE I], the inhibition entry in test [1], in test [3], in test [4], in [5] and in [6] was “Active” each time. Moreover, the inhibition in test [2] came to 35.1%; in test [7], 64.2%.
Consider `COC(C)(C)/C=C/C[C@@H](C)[C@H]1CC[C@@]2(C)[C@@H]3C=C[C@@]45OC[C@]3(CC[C@]12C)[C@@H]4CC[C@H](O[C@@H]1O[C@H](CO)[C@@H](O)[C@@H](O)[C@H]1O)C5(C)C`, for which the inhibition entry in test [1], in test [3], in [8] and in [5] was “Active” in each case. The inhibition in test [2] came out at 48.5%; in [7] it was 70.5%.
